Measurements as given in ChEMBL document CHEMBL2346641, “Discovery of disubstituted piperidines and homopiperidines as potent dual NK1 receptor antagonists-serotonin reuptake transporter inhibitors for the treatment of depression” (Bioorg Med Chem, 2013).
Activity calls are given as the source filed them.

Columns and labels:
[1] = Drug uptake in gerbil brain at 0.3 mg/kg, ip after 36 mins; assay type: ADME, organism-based; parameters: dose 0.3 mg/kg, route intraperitoneal; details: gerbillinae, read-out: Drug uptake
Method in brief: (§1)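 Gerbils given IP doses as a solution in 100% PEG-400. Brain and serum sampled 36 min post-injection, covering the time from dosing to the end of the behavioral test. Values are means (n = 3) with SD.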

[2] = Drug uptake in gerbil serum at 0.3 mg/kg, ip after 36 mins; assay type: ADME, organism-based; parameters: dose 0.3 mg/kg, route intraperitoneal; details: gerbillinae, read-out: Drug uptake; method in brief: as §1
[3] = Drug uptake in gerbil serum at 1 mg/kg, ip after 36 mins; assay type: ADME, organism-based; parameters: dose 1 mg/kg, route intraperitoneal; details: gerbillinae, read-out: Drug uptake; method in brief: as §1
[4] = Drug uptake in gerbil serum at 10 mg/kg, ip after 36 mins; assay type: ADME, organism-based; parameters: dose 10 mg/kg, route intraperitoneal; details: gerbillinae, read-out: Drug uptake; method in brief: as §1
[5] = Drug uptake in gerbil serum at 3 mg/kg, ip after 36 mins; assay type: ADME, organism-based; parameters: dose 3 mg/kg, route intraperitoneal; details: gerbillinae, read-out: Drug uptake; method in brief: as §1
[6] = molecular target: T1, Sodium-dependent dopamine transporter (Homo sapiens, UniProt Q01959); assay: Inhibition of DAT (unknown origin) at 10 uM
Method in brief: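 Screened at 10 µM in a commercial panel of over 70 receptors. Significance threshold set at ≥50% inhibition.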

[7] = Drug uptake in gerbil brain at 1 mg/kg, ip after 36 mins; assay type: ADME, organism-based; parameters: dose 1 mg/kg, route intraperitoneal; details: gerbillinae, read-out: Drug uptake; method in brief: as §1
[8] = molecular target: T2, Neuromedin-K receptor (Homo sapiens, UniProt P29371); assay: Inhibition of NK3 receptor (unknown origin)
T2 sequence (P29371 whole entry): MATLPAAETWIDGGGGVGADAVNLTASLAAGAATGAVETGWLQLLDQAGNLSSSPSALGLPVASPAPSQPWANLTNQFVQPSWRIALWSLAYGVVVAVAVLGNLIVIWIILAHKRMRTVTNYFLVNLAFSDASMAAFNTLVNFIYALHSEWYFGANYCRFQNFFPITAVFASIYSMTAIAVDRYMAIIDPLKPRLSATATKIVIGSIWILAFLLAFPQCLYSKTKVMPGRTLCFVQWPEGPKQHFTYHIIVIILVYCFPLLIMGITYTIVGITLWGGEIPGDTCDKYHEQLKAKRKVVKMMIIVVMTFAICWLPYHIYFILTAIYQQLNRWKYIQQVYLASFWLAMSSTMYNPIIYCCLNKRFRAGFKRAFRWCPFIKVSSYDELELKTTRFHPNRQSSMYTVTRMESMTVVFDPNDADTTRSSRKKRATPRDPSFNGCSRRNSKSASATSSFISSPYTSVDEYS

[9] = Ratio of drug level in brain to serum in gerbil at 30 mg/kg, ip after 36 mins; assay type: ADME, organism-based; parameters: dose 30 mg/kg, route intraperitoneal; details: gerbillinae
Method in brief: (§2)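 Gerbils given single IP dose in 100% PEG-400 (0.1–30 mg/kg); brain and serum sampled 36 min post-dose, matching the interval from dosing to end of forced swim test. Drug concentrations (nM) measured in each matrix and brain-to-serum ratio calculated; mean of n = 3 with SD.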

[10] = Ratio of drug level in brain to serum in gerbil at 3 mg/kg, ip after 36 mins; assay type: ADME, organism-based; parameters: dose 3 mg/kg, route intraperitoneal; details: gerbillinae; method in brief: as §2
[11] = molecular target: 5-hydroxytryptamine receptor 2A (Homo sapiens, UniProt P28223); assay: Inhibition of 5HT2A receptor (unknown origin)
[12] = molecular target: T1, Sodium-dependent dopamine transporter; assay: Inhibition of DAT (unknown origin)

T1 sequence (Q01959 whole entry): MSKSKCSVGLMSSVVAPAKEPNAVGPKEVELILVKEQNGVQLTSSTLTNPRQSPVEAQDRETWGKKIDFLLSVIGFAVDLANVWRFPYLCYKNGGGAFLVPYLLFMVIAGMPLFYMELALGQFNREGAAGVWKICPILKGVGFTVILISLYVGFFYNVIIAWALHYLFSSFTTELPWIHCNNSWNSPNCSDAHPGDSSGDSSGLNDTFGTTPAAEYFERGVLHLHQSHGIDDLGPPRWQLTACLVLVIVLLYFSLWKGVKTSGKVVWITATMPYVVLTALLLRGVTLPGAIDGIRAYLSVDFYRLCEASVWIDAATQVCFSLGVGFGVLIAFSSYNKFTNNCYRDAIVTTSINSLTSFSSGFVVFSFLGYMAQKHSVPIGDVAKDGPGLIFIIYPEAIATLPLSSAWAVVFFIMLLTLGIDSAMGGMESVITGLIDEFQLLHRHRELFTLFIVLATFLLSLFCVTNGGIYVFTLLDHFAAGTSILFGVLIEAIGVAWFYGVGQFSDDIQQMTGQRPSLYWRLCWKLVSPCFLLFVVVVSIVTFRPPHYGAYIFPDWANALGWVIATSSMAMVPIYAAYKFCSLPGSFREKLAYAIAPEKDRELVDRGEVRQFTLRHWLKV
Sequence of 5-hydroxytryptamine receptor 2A (P28223 whole entry): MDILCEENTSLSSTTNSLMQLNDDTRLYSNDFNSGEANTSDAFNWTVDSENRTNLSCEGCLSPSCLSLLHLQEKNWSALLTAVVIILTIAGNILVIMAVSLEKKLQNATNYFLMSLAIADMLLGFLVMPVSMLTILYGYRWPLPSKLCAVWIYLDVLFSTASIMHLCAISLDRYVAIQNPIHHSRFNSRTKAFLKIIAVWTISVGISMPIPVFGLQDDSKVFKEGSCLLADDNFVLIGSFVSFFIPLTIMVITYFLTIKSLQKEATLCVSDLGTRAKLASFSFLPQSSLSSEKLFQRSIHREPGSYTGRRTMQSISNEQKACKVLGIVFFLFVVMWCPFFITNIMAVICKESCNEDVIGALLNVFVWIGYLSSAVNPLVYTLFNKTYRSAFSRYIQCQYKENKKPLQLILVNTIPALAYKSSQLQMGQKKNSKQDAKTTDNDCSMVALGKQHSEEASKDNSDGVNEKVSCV

concentration at 0.6 h [1]: 44 nM | concentration at 0.6 h [2]: 12 nM | concentration at 0.6 h [3]: 35 nM | concentration at 0.6 h [4]: 730 nM | concentration at 0.6 h [5]: 210 nM | inhibition [6]: Active | concentration at 0.6 h [7]: 150 nM | IC50 [8]: > 1000 nM | Kp at 0.6 h [9]: 2.3 | Kp at 0.6 h [10]: 4.2 | IC50 [11]: > 1000 nM | IC50 [12]: > 1000 nM
SMILES: FC(F)(F)c1cc(COCC2(c3ccccc3)CCNCC2)cc(C(F)(F)F)c1
